≈ marks a conversion by molar mass, not a printed value.
What was measured:
Type in all cases: functional
Staphylococcus aureus [1] = experiment: Antibacterial activity against Staphylococcus aureus Smith by microdilution method
Method in brief: (§1)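 MICs in duplicate on at least two occasions by standard CLSI broth microdilution; S. aureus grown and quantified in Mueller-Hinton broth/agar.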

Staphylococcus aureus [2] = experiment: Antibacterial activity against Staphylococcus aureus 33591 by microdilution method; method in brief: as §1
Staphylococcus aureus [3] = experiment: Antibacterial activity against Staphylococcus aureus 31005 by microdilution method
Method in brief: (§2)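 MIC and MBC were determined by CLSI broth microdilution, in duplicate on at least two occasions. Staphylococci were grown in Mueller-Hinton broth and agar; pneumococci were plated on sheep blood agar.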

Staphylococcus aureus [4] = experiment: Antibacterial activity against Staphylococcus aureus ATCC 25923 by microdilution method; method in brief: as §2
Staphylococcus aureus [5] = experiment: Antibacterial activity against Staphylococcus aureus 307109 by microdilution method; method in brief: as §2

Question: Which results are given for `COc1cccc(OC)c1C(=O)N[C@@H]1C(=O)N2[C@@H]1SC(C)(C)[C@@H]2C(=O)O` [METHICILLIN]?
Answer: MIC (Staphylococcus aureus [1]): 0.12 µg/mL (≈ 0.315 µM); MIC (Staphylococcus aureus [2]): > 8 µg/mL; MIC (Staphylococcus aureus [3]): 0.12 µg/mL (≈ 0.315 µM); MIC (Staphylococcus aureus [4]): 0.12 µg/mL (≈ 0.315 µM); MIC (Staphylococcus aureus [5]): > 8 µg/mL

Source: ChEMBL document CHEMBL1145462, “In vivo pharmacodynamic activity of the glycopeptide dalbavancin” (Antimicrob Agents Chemother, 2007)
